Source: ChEMBL document CHEMBL1806495, “Phenylpropenamide derivatives: anti-hepatitis B virus activity of the Z isomer, SAR and the search for novel analogs” (Bioorg Med Chem Lett, 2011)
Active and inactive are the calls of the source. The rule behind the calls is not given here.

What was measured:
Hepatitis B virus [1] = test: Antiviral activity against HBV infected in human HepAD38 cells assessed as inhibition of viral DNA synthesis after 3 days; format: functional; details: HePAD38, 72 h
In short: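 Anti-HBV readout in the Hep AD38 cellular assay: the value is reported as EC90, the compound concentration that inhibits viral DNA synthesis by 90%.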

[2] = Cytotoxicity against human HepAD38 cells; format: cell-based
In short: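 Viability of Hep AD38 cells measured within the same cellular assay. The value is reported as CC90, the drug concentration that reduces cell viability by 90%.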

Hepatitis B virus [3] = test: Antiviral activity against HBV infected in human HepAD38 cells assessed as inhibition of viral DNA synthesis up to 100 uM after 3 days; format: functional, organism-based

| EC90 (Hepatitis B virus [1]) [µM] | SMILES | CC90 [2] [µM] | inhibition (Hepatitis B virus [3]) |
| --- | --- | --- | --- |
| > 10 | O=C(C1C(c2ccccc2)CCN1C(=O)c1ccc(Br)cc1)N1CCCCC1 (stereo unspecified) | > 10 | – |
| 1.92 | C/C(=C(/NC(=O)c1ccc(Cl)cc1)C(=O)N1CCCCC1)c1ccccc1 | > 10 | – |
| > 10 | O=C(C1C(c2ccccc2)CCN1C(=O)c1ccccc1)N1CCCCC1 (stereo unspecified) | > 10 | – |
| > 10 | O=C(N/C(C(=O)N1CCOCC1)=C(\Cl)c1ccccc1)c1ccccc1 | > 10 | – |
| > 10 | O=C(N/C(C(=O)N1CCCCC1)=C(\Cl)c1ccccc1)c1ccc([N+](=O)[O-])cc1C(F)(F)F | > 10 | – |
| > 10 | COc1cc([N+](=O)[O-])ccc1C(=O)N/C(C(=O)N1CCCCC1)=C(\Cl)c1ccccc1 | > 10 | – |
| 4.72 | COc1ccccc1/C(Cl)=C(/NC(=O)c1ccccc1)C(=O)N1CCOCC1 | > 10 | – |
| > 10 | COc1ccc(C(=O)N/C(C(=O)N2CCCCC2)=C(\Cl)c2ccccc2)cc1 | > 10 | – |
| > 10 | O=C(c1c(-c2ccccc2)ccn1C(=O)c1ccc(Br)cc1)N1CCCCC1 | > 10 | – |
| > 10 | COc1ccccc1C1=C(C(=O)N2CCCCC2)N(C(=O)c2ccccc2)CC1 | > 10 | – |
| 5.9 | O=C(N/C(C(=O)N1CCCCC1)=C(\Br)c1ccccc1)c1ccccc1 | > 10 | – |
| > 10 | O=C(N/C(C(=O)N1CCCCC1)=C(\Cl)c1ccc(Cl)cc1)c1ccccc1 | > 10 | – |
| > 10 | CS(=O)(=O)c1ccc(C(=O)N/C(C(=O)N2CCCCC2)=C(\Cl)c2ccccc2)cc1 | > 10 | – |
| 2.17 | O=C(N/C(C(=O)N1CCCCC1)=C(\Cl)c1ccccc1)c1ccc(F)cc1 | > 10 | – |
| 0.91 | O=C(N/C(C(=O)N1CCCCC1)=C(\Br)c1ccccc1)c1ccc(Cl)cc1 | > 10 | – |
| > 10 | Cc1ccc(/C(Cl)=C(/NC(=O)c2ccccc2)C(=O)N2CCCCC2)cc1 | > 10 | – |
| 1.69 | COc1ccccc1/C(Cl)=C(/NC(=O)c1ccc([N+](=O)[O-])cc1)C(=O)N1CCCC1 | > 10 | – |
| 1.67 | O=C(N/C(C(=O)N1CCCCC1)=C(\Cl)c1ccccc1)c1ccc([N+](=O)[O-])cc1 | > 10 | – |
| 1.8 | Cc1ccccc1/C(Cl)=C(/NC(=O)c1ccccc1)C(=O)N1CCCCC1 | > 10 | – |
| 1.25 | O=C(N/C(C(=O)N1CCCCC1)=C(\Cl)c1ccccc1)c1ccc(Cl)cc1 | > 10 | – |
| – | O=C(N/C(C(=O)N1CCCCC1)=C(/Cl)c1ccccc1)c1ccccc1 | – | inactive |

| EC90 (Hepatitis B virus [1]) [µM] | SMILES | CC90 [2] [µM] | inhibition (Hepatitis B virus [3]) |
| --- | --- | --- | --- |
| 1.25 | O=C(N/C(C(=O)N1CCCCC1)=C(\Br)c1cccc2c1OCO2)c1ccc([N+](=O)[O-])cc1 | > 10 | – |
| 5.51 | O=C(N/C(C(=O)N1CCCCC1)=C(\Cl)c1ccccc1)c1ccccc1 | > 10 | – |
| 2.9 | Cc1ccc(C(=O)N/C(C(=O)N2CCCCC2)=C(\Cl)c2ccccc2)cc1 | > 10 | – |
| 4.06 | O=C(N/C(C(=O)N1CCCCC1)=C(\Cl)c1ccccc1)c1ccc([N+](=O)[O-])cc1Br | > 10 | – |
| 2.78 | COc1ccccc1/C(Br)=C(/NC(=O)c1ccccc1)C(=O)N1CCOCC1 | > 10 | – |
| > 10 | O=C(C1=C(c2ccccc2)CCN1C(=O)c1ccc(Br)cc1)N1CCCCC1 | > 10 | – |
| 0.39 | COc1ccccc1/C(Br)=C(/NC(=O)c1ccc([N+](=O)[O-])cc1)C(=O)N1CCCC1 | > 10 | – |
| > 10 | O=C(c1c(-c2ccccc2)ccn1C(=O)c1ccccc1)N1CCCCC1 | > 10 | – |
| > 10 | O=C(N/C(C(=O)N1CCCCC1)=C(\Cl)c1ccccc1)c1ccc([N+](=O)[O-])cc1[N+](=O)[O-] | > 10 | – |
| > 10 | O=C(N/C(C(=O)N1CCCC(F)(F)C1)=C(\Cl)c1ccccc1)c1ccccc1 | > 10 | – |
| > 10 | CN1CCN(C(=O)/C(NC(=O)c2ccccc2)=C(/Cl)c2ccccc2)CC1 | > 10 | – |
| 0.56 | COc1ccccc1/C(Cl)=C(/NC(=O)c1ccc([N+](=O)[O-])cc1)C(=O)N1CCCCC1 | > 10 | – |
| 1.71 | COc1ccccc1/C(Cl)=C(/NC(=O)c1ccccc1)C(=O)N1CCCCC1 | > 10 | – |
| 4.66 | O=C(N/C(C(=O)N1CCCCC1)=C(\Cl)c1cccc2c1OCO2)c1ccc([N+](=O)[O-])cc1 | > 10 | – |
| 3.92 | C/C(=C(/NC(=O)c1ccc(Br)cc1)C(=O)N1CCCCC1)c1ccccc1 | > 10 | – |
| 1.81 | O=C(N/C(C(=O)N1CCCCC1)=C(\Cl)c1ccccc1F)c1ccccc1 | > 10 | – |
| 6.04 | O=C(N/C(C(=O)N1CCCCC1)=C(\Cl)c1ccccc1)c1ccc(Br)cc1 | > 10 | – |
| > 10 | O=C(C1=C(c2ccccc2)CCN1C(=O)c1ccccc1)N1CCCCC1 | > 10 | – |
| 9.9 | O=C(N/C(C(=O)N1CCCCC1)=C(\Cl)c1cccc2c1OCO2)c1ccccc1 | > 10 | – |
| 6.43 | CC1CCCN(C(=O)/C(NC(=O)c2ccccc2)=C(/Cl)c2ccccc2)C1 (stereo unspecified) | > 10 | – |
